Data published in PubChem BioAssay.
Active and inactive are the calls of the source.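 Rule for the calls, unless noted: active = viability at or below 30% in both replicate assays; inconclusive = viability at or below 30% in just one of the two assays; inactive = the rest.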

How the values were obtained:
[1] = Her2 expression decrease, cell viability multiplex – SKBR3 breast tumor cells, AlphaScreen, ATP viability, primary screen (AID 461;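 active = Her2 level under about 52% in both replicate screens, with viability over 70% of control, limit read from the data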;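 for Her2 level: lower value means less Her2 protein in the cells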;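 for viability: percent of carrier control wells set as 100% viability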); details: SKBR3 Her2 protein level, 18-24 h, measured here: SKBR3 viability, ATP luminescence, at 10 µM
[2] = molecular target: Receptor tyrosine-protein kinase erbB-2 (Homo sapiens) (UniProt P04626); assay: as above; details: 18-24 h, at 10 µM, stronger effect = lower value
Sequence of Receptor tyrosine-protein kinase erbB-2 (Homo sapiens) (P04626 whole entry, looked up): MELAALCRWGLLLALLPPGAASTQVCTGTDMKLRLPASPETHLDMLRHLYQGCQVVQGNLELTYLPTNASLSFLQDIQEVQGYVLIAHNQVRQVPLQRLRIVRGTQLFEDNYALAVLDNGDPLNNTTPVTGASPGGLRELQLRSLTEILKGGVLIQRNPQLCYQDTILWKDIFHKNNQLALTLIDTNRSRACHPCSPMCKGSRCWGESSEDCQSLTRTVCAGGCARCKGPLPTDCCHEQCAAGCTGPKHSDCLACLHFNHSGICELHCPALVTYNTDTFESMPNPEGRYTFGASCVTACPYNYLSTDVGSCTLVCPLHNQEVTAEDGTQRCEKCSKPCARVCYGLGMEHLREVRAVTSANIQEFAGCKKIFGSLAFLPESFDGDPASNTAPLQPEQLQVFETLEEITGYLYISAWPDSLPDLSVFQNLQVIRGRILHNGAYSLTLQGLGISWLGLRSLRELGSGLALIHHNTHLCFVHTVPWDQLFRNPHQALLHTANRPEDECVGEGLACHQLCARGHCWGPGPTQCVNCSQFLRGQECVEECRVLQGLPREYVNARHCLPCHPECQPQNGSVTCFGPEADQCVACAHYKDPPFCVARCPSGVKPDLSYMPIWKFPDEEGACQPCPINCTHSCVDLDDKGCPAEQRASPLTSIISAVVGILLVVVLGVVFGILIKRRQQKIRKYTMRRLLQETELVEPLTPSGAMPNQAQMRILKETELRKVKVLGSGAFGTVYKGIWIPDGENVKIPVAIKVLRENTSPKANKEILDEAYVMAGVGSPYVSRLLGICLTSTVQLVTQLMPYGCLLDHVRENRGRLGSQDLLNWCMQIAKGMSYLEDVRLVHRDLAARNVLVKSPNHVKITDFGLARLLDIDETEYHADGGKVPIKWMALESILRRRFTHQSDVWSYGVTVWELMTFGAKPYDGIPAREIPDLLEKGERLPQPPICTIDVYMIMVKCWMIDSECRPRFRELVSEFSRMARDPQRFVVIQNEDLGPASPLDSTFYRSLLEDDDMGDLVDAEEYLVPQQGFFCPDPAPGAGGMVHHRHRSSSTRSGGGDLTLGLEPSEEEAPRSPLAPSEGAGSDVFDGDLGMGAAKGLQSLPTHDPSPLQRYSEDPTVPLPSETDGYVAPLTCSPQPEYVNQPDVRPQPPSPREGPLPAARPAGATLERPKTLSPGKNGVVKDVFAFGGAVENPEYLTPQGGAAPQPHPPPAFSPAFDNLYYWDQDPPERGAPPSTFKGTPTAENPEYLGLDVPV

[3] = reduced viability of SK-BR-3 breast cancer cells – cell-based, 24 h, human, pilot screen (AID 572;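 active = viability at or below 10% of carrier control in both of two separate runs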;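 note: compound exposure lasted between 18 and 24 h rather than exactly 24 h; 100% = carrier-treated control wells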); details: SK-BR-3 viability, CellTiter-Glo luminescence, at 10 µM, stronger effect = lower value
[4] = HUVEC growth inhibition – cell-based, human, primary screen (AID 575); details: HUVEC proliferation, CellTiter-Glo luminescence, 72 h; at 10 µM; stronger effect = lower value;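 note: 100% = median of untreated cell wells with 0.1% DMSO on each plate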
Summary of the method: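 Test system: HUVEC primary cells. Quantity: 1250 endothelial cells in each well. Dosing: single-point 10 µM, DMSO 0.1% final. Incubation: 72 h treatment at 37 °C. Measured by: CTG luminescence. Control set: DMSO cell controls and MePR drug controls. Plate: collagen-coated 384-well format.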

[5] = MRP1 drug-resistance reversers in H69AR cells – cell-based, doxorubicin co-treatment, pilot screen (AID 601;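 active = viability loss from added drug above about 55%, and viability with drug at most 40%, in both replicates, limit read from the data, passing the limit was not always enough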); details: CellTiter-Glo, 72 h, at 10 µM; for differential viability (reversal): stronger effect = higher value
[6] = yeast transport mutant growth inhibition pilot in 384-well plates, post-Golgi transport modulator project (AID 636; in the data active = inhibition above about 31%); details: absorbance 615 nm, about 18 h, stronger effect = higher value
[7] = growth suppression of yeast trafficking mutant, preliminary HTS, modulators of trafficking downstream of Golgi apparatus project, 1536-format plate, OD 615 nm (AID 637; in the data active = inhibition above about 30%); details: yeast transport mutant growth, absorbance 615 nm, 18 h; stronger effect = higher value
[8] = H69AR cells + 2 uM doxorubicin, measured here: viability with 2 uM doxorubicin, stronger effect = lower value
[9] = H69AR cells, compound alone cytotoxicity

| SMILES | viability [1] [%] | Her2 level [2] | viability [3] | viability [4] | differential viability (reversal) ([5]; H69AR cells + 2 uM doxorubicin) | viability [5, 8] [%] | viability [5, 9] [%] | inhibition [6] | inhibition [7] |
| --- | --- | --- | --- | --- | --- | --- | --- | --- | --- |
| Cc1ccc2c(C)nc(Nc3nc(CSc4nnnn4-c4ccccc4)cc(=O)[nH]3)nc2c1 | 98 | 80% (inactive) | 98% (inactive) | 48.6% (inactive) | -27.3% (inactive) | 78 | 50.7 | -5.47% (inactive) | 1.31% (inactive) |
| Cc1ccc2c(c1)c1c(n2CC(O)Cn2c(C)nc3ccccc32)/C(=N\O)CCC1 (configuration not stated) | 108 | 76.5% (inactive) | 108% (inactive) | 1.52% (active) | -12.7% (inactive) | 44.1 | 31.5 | -4.27% (inactive) | 15.4% (inactive) |
| CCOC(=O)Cc1nnc2c(Nc3ccccc3F)nc3nonc3n12 | 108 | 95.5% (inactive) | 108% (inactive) | 36.9% (inactive) | -18.9% (inactive) | 31.5 | 12.6 | -3.9% (inactive) | -2.54% (inactive) |
| CCOC(=O)c1c(NC(=O)Cn2c(C)nc3ccccc32)sc2c1CCC2 | 107 | 107% (inactive) | 107% (inactive) | 63% (inactive) | 3.14% (inactive) | 54.7 | 57.8 | -4.53% (inactive) | -0.97% (inactive) |
| CCN(CC)CC(=O)Nc1ccc(-c2nc3cc(NC(=O)CN(CC)CC)ccc3o2)cc1 | 91 | 82.5% (inactive) | 91% (inactive) | 3.96% (active) | -14.4% (inactive) | 58.6 | 44.2 | -2.13% (inactive) | -9.34% (inactive) |
| CC(C)(C)c1cc(NC(=O)c2cc(F)c(F)c(F)c2F)no1 | 102 | 92% (inactive) | 102% (inactive) | 63.6% (inactive) | -20.6% (inactive) | 70.8 | 50.2 | 2.08% (inactive) | -3.83% (inactive) |
| O=C(NCc1ccco1)c1cc2c(s1)CSC2 | 97.5 | 88% (inactive) | 97.5% (inactive) | 82.8% (inactive) | -26.3% (inactive) | 83.6 | 57.3 | -0.92% (inactive) | 2.86% (inactive) |
| Cc1ccc(S(=O)(=O)c2cc3c(=O)n4ccccc4nc3n(CC3CCCO3)c2=N)cc1C (configuration not stated) | 83 | 77.5% (inactive) | 83% (inactive) | 69.9% (inactive) | 2.4% (inactive) | 53.5 | 55.9 | -4.86% (inactive) | 2.95% (inactive) |
| Cc1cccc(N2CCN(C(=O)c3ccc(NS(=O)(=O)c4c(C)noc4C)cc3)CC2)c1C | 98 | 106% (inactive) | 98% (inactive) | 68.2% (inactive) | 13.6% (inactive) | 46.2 | 59.8 | -3.68% (inactive) | 2% (inactive) |
| O=C(NC1CCc2ccccc21)C1CCN(S(=O)(=O)c2ccc(-n3cnnn3)cc2)CC1 (configuration not stated) | 74.5 | 85% (inactive) | 74.5% (inactive) | 96.4% (inactive) | -8.48% (inactive) | 63.5 | 55 | -2.63% (inactive) | -0.36% (inactive) |
| C/C(Cl)=C/Cn1c(SCc2ccc(Cl)cc2)nc2c1c(=O)[nH]c(=O)n2C | 102 | 110% (inactive) | 102% (inactive) | 78.8% (inactive) | -6.12% (inactive) | 60.4 | 54.3 | -1.33% (inactive) | -7.1% (inactive) |
| CSc1nc(N)nc(SCCS(=O)(=O)c2ccc(Cl)cc2)c1C#N | 90.5 | 68% (inactive) | 90.5% (inactive) | 56.6% (inactive) | -7.24% (inactive) | 34.2 | 26.9 | -3.47% (inactive) | -3.65% (inactive) |
| CCOC(=O)c1sc(NC(=O)c2c(C)nn(Cc3ccccc3)c2C)cc1C | 82.5 | 90.5% (inactive) | 82.5% (inactive) | 44.6% (inactive) | -8.76% (inactive) | 46.8 | 38.1 | -10% (inactive) | -4.92% (inactive) |
| CCOC(=O)c1ccc(N2C(=O)CC(Sc3nnc(C)s3)C2=O)cc1 (configuration not stated) | 103 | 100% (inactive) | 103% (inactive) | 102% (inactive) | 4.82% (inactive) | 46.2 | 51 | -8.4% (inactive) | -6.67% (inactive) |
| CCCc1cc(-c2n[nH]c(C)c2-c2ccc(C(=O)OCC)o2)c(O)cc1O | 78 | 72% (inactive) | 78% (inactive) | 39.4% (inactive) | -10.2% (inactive) | 38.2 | 28 | -4.74% (inactive) | 1.45% (inactive) |
| Cc1ccc(C)c(S(=O)(=O)C(C#N)c2nc3ccccc3nc2N2CC(C)OC(C)C2)c1 (configuration not stated) | 91 | 77% (inactive) | 91% (inactive) | 52.2% (inactive) | -10.3% (inactive) | 70.7 | 60.4 | 0.52% (inactive) | 16.7% (inactive) |
| COc1cc(-c2noc(-c3ccccc3C(=O)NCc3ccco3)n2)cc(OC)c1OC | 79 | 72.5% (inactive) | 79% (inactive) | 55.6% (inactive) | -6.29% (inactive) | 65.2 | 59 | -5.14% (inactive) | 1.11% (inactive) |

| SMILES | viability [1] [%] | Her2 level [2] | viability [3] | viability [4] | differential viability (reversal) ([5]; H69AR cells + 2 uM doxorubicin) | viability [5, 8] [%] | viability [5, 9] [%] | inhibition [6] | inhibition [7] |
| --- | --- | --- | --- | --- | --- | --- | --- | --- | --- |
| Cc1ccc(CNC(=O)c2coc(=O)c3ccccc23)o1 | 93.5 | 81% (inactive) | 93.5% (inactive) | 81.8% (inactive) | -24.6% (inactive) | 67 | 42.4 | -0.53% (inactive) | -5.82% (inactive) |
| C=CCn1c(N)c(C(=O)OC(C)(C)C)c2nc3ccccc3nc21 | 102 | 90.5% (inactive) | 102% (inactive) | 70.5% (inactive) | -15.9% (inactive) | 66.7 | 50.8 | 0.66% (inactive) | 1.94% (inactive) |
| CCCCCCc1ccc(-c2ncc(N)cn2)cc1 | 97 | 90.5% (inactive) | 97% (inactive) | 7.73% (active) | -5.17% (inactive) | 61.9 | 56.7 | -1.47% (inactive) | 0.32% (inactive) |
| Cc1ccc2cc(CN(CCN3CCCC3)C(=O)Nc3ccc(F)cc3)c(=O)[nH]c2c1C | 94.5 | 81% (inactive) | 94.5% (inactive) | 38.8% (inactive) | -12.2% (inactive) | 25.6 | 13.5 | 0.52% (inactive) | -0.79% (inactive) |
| CCOc1ccccc1-n1nnnc1SCC(=O)Nc1cc2oc3ccccc3c2cc1OC | 68.5 | 102% (inactive) | 68.5% (inactive) | 63.6% (inactive) | -11.1% (inactive) | 54.7 | 43.6 | 4.16% (inactive) | -9.05% (inactive) |
| CN1CC=C2C(C#N)=C(N)C(C#N)(C#N)[C@H](c3cccc(Cl)c3)C2C1 (some centres not stated) | 94 | 73.5% (inactive) | 94% (inactive) | 83% (inactive) | 32.6% (inactive) | 22.1 | 54.7 | -4.27% (inactive) | -1.9% (inactive) |
| COc1ccc(N2CCN(Cc3cc(=O)oc4cc(C)c(Cl)c(C)c34)CC2)cc1 | 93.5 | 83.5% (inactive) | 93.5% (inactive) | 84.1% (inactive) | -1.03% (inactive) | 75.8 | 74.8 | -7.33% (inactive) | 1.9% (inactive) |
| COC(=O)c1ccccc1S(=O)(=O)N(Cc1cc2cc3c(cc2[nH]c1=O)OCO3)C1CCCCC1 | 83 | 98.5% (inactive) | 83% (inactive) | 82.6% (inactive) | -7.41% (inactive) | 67.4 | 60 | 4.74% (inactive) | -2% (inactive) |
| CCOC(=O)c1c(C)oc2c1c(C(c1ccncc1)N1CCOCC1)c(O)c1ccccc12 (configuration not stated) | 104 | 85% (inactive) | 104% (inactive) | 9.39% (active) | -5.27% (inactive) | 6.38 | 1.11 | -0.13% (inactive) | -3.49% (inactive) |
| CC(C)C(=O)Nc1ccc(C(=O)NCc2cccnc2)cc1 | 107 | 108% (inactive) | 107% (inactive) | 118% (inactive) | -61.7% (inactive) | 72.5 | 10.8 | 4.42% (inactive) | -7.14% (inactive) |
| N#Cc1c(N)nc(SCc2ccncc2)c(C#N)c1-c1cccs1 | 98.5 | 71% (inactive) | 98.5% (inactive) | 79% (inactive) | 37.4% (inactive) | 14.9 | 52.3 | -0.53% (inactive) | 7.74% (inactive) |
| CCSc1nnc(NC(=O)c2ccccn2)s1 | 92 | 80.5% (inactive) | 92% (inactive) | 18.4% (active) | -14% (inactive) | 34.8 | 20.8 | 4.03% (inactive) | 9.21% (inactive) |
| COc1ccccc1-c1c(C)nn2c(N3CCC4(CC3)OCCO4)cc(C)nc12 | 90 | 89% (inactive) | 90% (inactive) | 99.3% (inactive) | 30.6% (inactive) | 29.3 | 60 | -1.05% (inactive) | -2.42% (inactive) |
| N#CC1=C(N)n2c(s/c(=C\c3ccco3)c2=O)=C(C#N)C1c1ccco1 (configuration not stated) | 100 | 31.5% (active) | 100% (inactive) | 78.6% (inactive) | -10.7% (inactive) | 58 | 47.4 | 0.13% (inactive) | -4.36% (inactive) |
| C=C(c1ccc(O)cc1)c1ccc(O)cc1 | 105 | 93% (inactive) | 105% (inactive) | 70.8% (inactive) | -42.8% (inactive) | 87.9 | 45 | -5.92% (inactive) | -2.54% (inactive) |
| N#C/C(C(=O)NCc1ccco1)=C1/SC(Cc2ccc(F)cc2)C(=O)N1c1ccccc1 (configuration not stated) | 112 | 84% (inactive) | 112% (inactive) | 88.3% (inactive) | -10.3% (inactive) | 58.3 | 48 | -3.68% (inactive) | -1.64% (inactive) |
